Legend:
[1] = biological target: T1, Melanin-concentrating hormone receptor 1 (Homo sapiens, UniProt Q99705); assay: Inhibition of melanin concentrating hormone receptor 1 from human neuronal IMR-32 cells; assay type: cell-based
[2] = biological target: T1, Melanin-concentrating hormone receptor 1; assay: Inhibition of melanin concentrating hormone receptor 1-mediated [Ca2+] release in human neuronal IMR-32 cells; assay type: functional, cell-based
[3] = Area under concentration time curve in brain of mice following peroral administration of 10 mg/kg of the compound; assay type: ADME, organism-based; design: dose 10 mg/kg, route oral; settings: mouse, in vivo, po
How it was run: (§1)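 DIO mice given a single 10 mg/kg oral dose in 1% Tween-80 in water. Plasma and brain drug levels were measured over time. Cmax is the average of the three mice with the highest concentrations. AUC0-t was calculated by the linear trapezoidal rule, and the residual area (Ct/β) was added to give AUC0-∞. C12h is the brain level at 12 h postdose.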

[4] = Area under concentration time curve in plasma of mice following peroral administration of 10 mg/kg of the compound; assay type: ADME, organism-based; design: dose 10 mg/kg, route oral; settings: mouse, in vivo, po; how it was run: as §1
[5] = Maximum concentration in brain of mice following peroral administration at 10 mg/kg; n=3; assay type: ADME, organism-based; design: dose 10 mg/kg, route oral; settings: mouse, po; how it was run: as §1
[6] = Maximum concentration in brain of mice at 12 hours following peroral administration at 10 mg/kg; n=3; assay type: ADME, organism-based; design: dose 10 mg/kg, route oral; settings: mouse, po; how it was run: as §1
[7] = Area under concentration time curve in brain of mice following peroral administration at 10 mg/kg; n=3; assay type: ADME, organism-based; design: dose 10 mg/kg, route oral; settings: mouse, in vivo, po; how it was run: as §1
[8] = Area under concentration time curve in plasma of mice following peroral administration at 10 mg/kg; n=3; assay type: ADME, organism-based; design: dose 10 mg/kg, route oral; settings: mouse, in vivo, po; how it was run: as §1
Mus musculus [9] = assay: Body weight of mice on day 14 following peroral administration at 10 mg/kg, twice a day; n = 12; assay type: functional; settings: route oral
How it was run: (§2)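 Chronic study in DIO mice fed a high-fat diet ad libitum. Dosing was by oral gavage, bid for 14 days, in 4 mL/kg of 1% Tween-80 in water, with vehicle controls. Body weight and food intake were recorded on days 1, 4, 7, 11 and 14. Body-weight change is in grams relative to day 0, and % change is relative to vehicle. Mean ± SEM, n = 12.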

Mus musculus [10] = assay: Body weight of mice on day 14 following peroral administration at 30 mg/kg, twice a day; n = 12; assay type: functional; settings: route oral; how it was run: as §2
[11] = Concentration in brain of mice,17 hours after administration of final dose at 30 mg/kg, twice a day; assay type: ADME, organism-based; design: dose 30 mg/kg; settings: mouse, read-out: Cmax
How it was run: (§3)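 DIO mice received the test compound orally, bid, in 1% Tween-80 in water for 14 days. Plasma and brain drug concentrations were measured 1 h (taken as Cmax) or 17 h after the final dose on day 14. Mean ± SEM, n = 3.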

Mus musculus [12] = assay: Change in body weight of mice on day 14 following peroral administration at 30 mg/kg, twice a day; n = 12; body weight at day 0 = 45 g; assay type: functional; settings: route oral; how it was run: as §2
Mus musculus [13] = assay: Change in body weight of mice on day 14 following peroral administration at 10 mg/kg, twice a day; n = 12; body weight at day 0 = 44.7 g; assay type: functional; settings: route oral; how it was run: as §2
[14] = Concentration in brain of mice,1 hour after administration of final dose at 10 mg/kg, twice a day; assay type: ADME, organism-based; design: dose 10 mg/kg; settings: mouse, read-out: Cmax; how it was run: as §3
[15] = Concentration in brain of mice,1 hour after administration of final dose at 30 mg/kg, twice a day; assay type: ADME, organism-based; design: dose 30 mg/kg; settings: mouse, read-out: Cmax; how it was run: as §3
[16] = Concentration in plasma of mice,1 hour after administration of final dose at 10 mg/kg, twice a day; assay type: ADME, organism-based; design: dose 10 mg/kg; settings: mouse, read-out: Cmax; how it was run: as §3
[17] = Concentration in plasma of mice,1 hour after administration of final dose at 30 mg/kg, twice a day; assay type: ADME, organism-based; design: dose 30 mg/kg; settings: mouse, read-out: Cmax; how it was run: as §3
[18] = Concentration in brain of mice,17 hours after administration of final dose at 10 mg/kg, twice a day; assay type: ADME, organism-based; design: dose 10 mg/kg; settings: mouse, read-out: Cmax; how it was run: as §3
[19] = Concentration in plasma of mice,17 hours after administration of final dose at 10 mg/kg, twice a day; assay type: ADME, organism-based; design: dose 10 mg/kg; settings: mouse, read-out: Cmax; how it was run: as §3
[20] = Concentration in plasma of mice,17 hours after administration of final dose at 30 mg/kg, twice a day; assay type: ADME, organism-based; design: dose 30 mg/kg; settings: mouse, read-out: Cmax; how it was run: as §3
[21] = Maximum concentration of the compound in brain of mice following peroral administration at 10 mg/kg; n=3; assay type: ADME, organism-based; design: dose 10 mg/kg, route oral; settings: mouse, po; how it was run: as §1
Mus musculus [22] = assay: Body weight of mice on day 14 following peroral administration at 10 mg/kg, 4 times a day; n = 12; assay type: functional; settings: route oral
Mus musculus [23] = assay: Change in body weight of mice on day 14 following peroral administration at 10 mg/kg, 4 times a day; n = 12; body weight at day 0 = 43.2 g; assay type: functional; settings: route oral

T1 sequence (Q99705 whole entry): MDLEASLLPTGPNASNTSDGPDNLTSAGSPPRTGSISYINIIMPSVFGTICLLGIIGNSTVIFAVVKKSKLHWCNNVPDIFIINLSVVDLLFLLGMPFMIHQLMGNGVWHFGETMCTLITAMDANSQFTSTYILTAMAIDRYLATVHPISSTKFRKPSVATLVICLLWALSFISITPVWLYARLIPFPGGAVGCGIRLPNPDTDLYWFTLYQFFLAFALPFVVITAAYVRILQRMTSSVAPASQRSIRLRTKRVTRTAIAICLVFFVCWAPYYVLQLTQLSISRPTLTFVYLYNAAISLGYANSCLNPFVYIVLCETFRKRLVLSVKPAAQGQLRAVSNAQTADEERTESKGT

| SMILES | IC50 [1] [nM] | IC50 [2] [nM] | Cmax [5] [ng/g] | Cmax [6] [ng/g] | AUC [7] [µg/h/g] | AUC [8] [µg/h/g] | other results |
| --- | --- | --- | --- | --- | --- | --- | --- |
| O=C(CNCc1ccc(Oc2ccccc2)cc1)Nc1ccc2ncn(CCN3CCCC3)c2c1 | 299 | 1810 |  |  |  |  | AUC [3]: 0.674 µg/h/g; AUC [4]: 1.16 µg/h/mL |
| O=C(Cc1ccc(OCc2ccccc2)cc1)Nc1cccc2nn(CCN3CCCC3)cc12 | 41.4 | 287 | 214 | 12.3 | 0.214 | 2.09 |  |
| O=C(Cc1ccc(OCc2ccccc2)cc1)Nc1ccc2c(c1)ncn2CCN1CCCC1 | 772 | > 10000 |  |  |  |  |  |
| O=C(Cc1ccc(OCc2ccccc2)cc1)Nc1ccc2cn(CCN3CCCC3)nc2c1 | 146 | 874 |  |  |  |  |  |
| O=C(Cc1ccc(OCc2ccccc2)cc1)Nc1ccc2cnn(CCN3CCCC3)c2c1 | 1.4 | 11 | 177 | 29 | 1.33 | 2.12 | Body weight (Mus musculus [9]): 42.6 g; Body weight (Mus musculus [10]): 39.7 g; concentration at 17 h [11]: 5.35 ng/mL; Activity (Mus musculus [12]): -15.2%; Activity (Mus musculus [13]): -8.25%; concentration at 1 h [14]: 115 ng/mL; concentration at 1 h [15]: 233 ng/mL; concentration at 1 h [16]: 168 ng/mL; concentration at 1 h [17]: 824 ng/mL; concentration at 17 h [18]: 7.02 ng/mL; concentration at 17 h [19]: 0.39 ng/mL; concentration at 17 h [20]: 2.23 ng/mL |
| O=C(Cc1ccc(OCc2ccccc2)cc1)Nc1ccc2nn(CCN3CCCC3)cc2c1 | 1990 | > 10000 |  |  |  |  |  |
| O=C(Cc1ccc(OCc2ccccc2)cc1)Nc1ccc2c(cnn2CCN2CCCC2)c1 | 558 | > 10000 | 4260 | 76 | 10.4 | 8.51 |  |
| O=C(Cc1ccc(OCc2ccccc2)cc1)Nc1ccc2ccn(CCN3CCCC3)c2c1 | 22 | 1470 |  |  |  |  | AUC [3]: 0.348 µg/h/g; AUC [4]: 1.37 µg/h/mL |
| O=C(Cc1ccc(OCc2ccccc2)cc1)Nc1cccc2c1cnn2CCN1CCCC1 | 24.5 | 71 | 464 | 8.11 | 1.18 | 0.611 |  |
| O=C(Cc1ccc(OCc2ccccc2)cc1)Nc1ccc2ncn(CCN3CCCC3)c2c1 | 161 | > 10000 |  |  | 0.244 | 0.937 | Cmax [21]: 54.4 ng/g |
| CCN[C@@H](C)Cc1cccc(C(F)(F)F)c1 [DEXFENFLURAMINE] |  |  |  |  |  |  | Body weight (Mus musculus [22]): 40.4 g; Activity (Mus musculus [23]): -10.1% |

From ChEMBL document CHEMBL1142689, “Identification of 2-(4-benzyloxyphenyl)-N- [1-(2-pyrrolidin-1-yl-ethyl)-1H-indazol-6-yl]acetamide, an orally efficacious melanin-concentrating hormone receptor 1 antagonist for the treatment of obesity” (J Med Chem, 2005)
